In ChEMBL document CHEMBL1649165, “Activity profile in vitro of micafungin against Spanish clinical isolates of common and emerging species of yeasts and molds” (2009):
In brackets after ≈: the same amount, converted by molar mass.

Assays:
Format in all cases: functional
Fusarium oxysporum = test: Antimicrobial activity against Fusarium oxysporum by broth microdilution method
Outline: (§1)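 Clinical mould isolates, tested by broth microdilution using the AFST-EUCAST reference method for filamentous fungi. For echinocandins, the endpoint was the minimum effective concentration: the lowest drug concentration giving aberrant hyphal growth, read with an inverted microscope.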

Aspergillus terreus = test: Antimicrobial activity against Aspergillus terreus by broth microdilution method; outline: as §1
Hortaea werneckii = test: Antimicrobial activity against Hortaea werneckii by broth microdilution method
Kluyveromyces marxianus = test: Antimicrobial activity against Candida kefyr by broth microdilution method
Outline: (§2)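 Clinical isolates from human patients, tested by broth microdilution using the AFST-EUCAST reference procedure for fermentative yeasts. The MIC was read per that reference method.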

[1] = system: Scopulariopsis brevicaulis; test: Antimicrobial activity against Scopulariopsis brevicaulis by broth microdilution method
Outline: (§3)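 Filamentous fungus clinical isolates tested by the AFST-EUCAST reference broth microdilution method for moulds. For echinocandins, the endpoint was the minimum effective concentration: the lowest drug concentration giving aberrant hyphal growth, read with an inverted microscope.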

Aspergillus flavus = test: Antimicrobial activity against Aspergillus flavus by broth microdilution method; outline: as §1
Fusarium equiseti = test: Antimicrobial activity against Fusarium equiseti by broth microdilution method; outline: as §1
Scedosporium apiospermum = test: Antimicrobial activity against Scedosporium apiospermum by broth microdilution method; outline: as §3
Fusarium verticillioides = test: Antimicrobial activity against Fusarium verticillioides by broth microdilution method; outline: as §3
Trichosporon domesticum = test: Antimicrobial activity against Trichosporon mycotoxinivorans by broth microdilution method; conditions: Apiotrichum domesticum
Outline: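 Spanish human clinical isolates were tested as nonfermentative yeasts by broth microdilution. The method strictly followed the EUCAST recommendations, with a minor modification to improve growth, and the read-out was the MIC.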

[2] = system: Cryptococcus deneoformans; test: Antimicrobial activity against Cryptococcus neoformans var. neoformans by broth microdilution method
Outline: (§4)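 Clinical isolates of nonfermentative yeasts, tested by broth microdilution following EUCAST recommendations. The only change from that method was a minor modification to improve growth.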

Exophiala dermatitidis = test: Antimicrobial activity against Exophiala dermatitidis by broth microdilution method
Fusarium solani = test: Antimicrobial activity against Fusarium solani by broth microdilution method; outline: as §3
Rhodotorula mucilaginosa = test: Antimicrobial activity against Rhodotorula mucilaginosa by broth microdilution method
Outline: (§5)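 Nonfermentative yeast clinical isolates (Rhodotorula, Trichosporon) tested by broth microdilution. The EUCAST yeast recommendations were followed strictly, with one minor modification to improve growth. MIC was read as the endpoint.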

Candida tropicalis = test: Antimicrobial activity against Candida tropicalis by broth microdilution method; outline: as §2
Diutina rugosa = test: Antimicrobial activity against Candida rugosa by broth microdilution method; outline: as §2
[Candida] intermedia = Antimicrobial activity against Candida intermedia by broth microdilution method; conditions: Sungouiella intermedia; outline: as §2
[3] = system: Meyerozyma guilliermondii; test: Antimicrobial activity against Candida guilliermondii by broth microdilution method; outline: as §2
Scytalidium hyalinum = test: Antimicrobial activity against Scytalidium hyalinum by broth microdilution method; conditions: Neoscytalidium hyalinum; outline: as §3
Lewia infectoria = test: Antimicrobial activity against Alternaria infectoria by broth microdilution method; outline: as §1
Aspergillus ochraceus = test: Antimicrobial activity against Aspergillus ochraceus by broth microdilution method; outline: as §1
Coprinellus domesticus = test: Antimicrobial activity against Hormographiella verticillata by broth microdilution method; outline: as §3
Aspergillus ustus = test: Antimicrobial activity against Aspergillus ustus by broth microdilution method; outline: as §1
Lecythophora hoffmannii = test: Antimicrobial activity against Lecythophora hoffmannii by broth microdilution method; conditions: Coniochaeta hoffmannii; outline: as §3
Aspergillus glaucus = test: Antimicrobial activity against Aspergillus glaucus by broth microdilution method; outline: as §1
Naganishia albida = test: Antimicrobial activity against Cryptococcus albidus by broth microdilution method; outline: as §4
Trichosporon inkin = test: Antimicrobial activity against Trichosporon inkin by broth microdilution method; outline: as §5
Fennellia nivea = test: Antimicrobial activity against Aspergillus niveus by broth microdilution method; outline: as §1
Aureobasidium pullulans = test: Antimicrobial activity against Aureobasidium pullulans by broth microdilution method
Phialemonium curvatum = test: Antimicrobial activity against Phialemonium curvatum by broth microdilution method; conditions: Thyridium curvatum; outline: as §3
Torulaspora delbrueckii = test: Antimicrobial activity against Candida coliculosa by broth microdilution method; outline: as §2
Ustilago = test: Antimicrobial activity against Ustilago spp by broth microdilution method
[4] = system: Cunninghamella bertholletiae; test: Antimicrobial activity against Cunninghamella bertholletiae by broth microdilution method; outline: as §1
Acremonium sp. = test: Antimicrobial activity against Acremonium sp.by broth microdilution method; outline: as §1
Penicillium = test: Antimicrobial activity against Penicillium spp. by broth microdilution method; outline: as §3
Candida orthopsilosis = test: Antimicrobial activity against Candida orthopsilosis by broth microdilution method; conditions: Lodderomyces orthopsilosis; outline: as §2
[5] = system: Kazachstania pintolopesii; test: Antimicrobial activity against Candida pintolopesii by broth microdilution method; conditions: Arxiozyma pintolopesii; outline: as §2
Fusarium proliferatum = test: Antimicrobial activity against Fusarium proliferatum by broth microdilution method; outline: as §1
Aspergillus nidulans = test: Antimicrobial activity against Aspergillus nidulans by broth microdilution method; outline: as §1
Clavispora lusitaniae = test: Antimicrobial activity against Candida lusitaniae by broth microdilution method; outline: as §2
Rhodotorula glutinis = test: Antimicrobial activity against Rhodotorula glutinis by broth microdilution method; outline: as §5
Fusarium reticulatum = test: Antimicrobial activity against Fusarium reticulatum by broth microdilution method; outline: as §3
Mucor = test: Antimicrobial activity against Mucor spp.by broth microdilution method; outline: as §3
Rhizopus arrhizus = test: Antimicrobial activity against Rhizopus oryzae by broth microdilution method; outline: as §3

CC[C@H](C)C[C@H](C)CCCCCCCCC(=O)N[C@H]1C[C@@H](O)[C@@H](NCCN)NC(=O)[C@@H]2[C@@H](O)CCN2C(=O)[C@H]([C@H](O)CCN)NC(=O)[C@H]([C@H](O)[C@@H](O)c2ccc(O)cc2)NC(=O)[C@@H]2C[C@@H](O)CN2C(=O)[C@H]([C@@H](C)O)NC1=O [CASPOFUNGIN]
MIC50 (Fusarium oxysporum): > 16 µg/mL | MIC90 (Fusarium oxysporum): > 16 µg/mL | MIC50 (Aspergillus terreus): 1 µg/mL (≈ 0.915 µM) | MIC90 (Aspergillus terreus): 2 µg/mL (≈ 1.83 µM) | MIC50 (Hortaea werneckii): 0.25 µg/mL (≈ 0.229 µM) | MIC90 (Hortaea werneckii): 1 µg/mL (≈ 0.915 µM) | MIC50 (Kluyveromyces marxianus): 0.06 µg/mL (≈ 0.0549 µM) | MIC90 (Kluyveromyces marxianus): 0.12 µg/mL (≈ 0.11 µM) | MIC50 [1]: > 16 µg/mL | MIC90 [1]: > 16 µg/mL | MIC50 (Aspergillus flavus): > 16 µg/mL | MIC90 (Aspergillus flavus): > 16 µg/mL | MIC50 (Fusarium equiseti): > 16 µg/mL | MIC90 (Fusarium equiseti): > 16 µg/mL | MIC50 (Scedosporium apiospermum): 2 µg/mL (≈ 1.83 µM) | MIC90 (Scedosporium apiospermum): > 16 µg/mL | MIC50 (Fusarium verticillioides): > 16 µg/mL | MIC90 (Fusarium verticillioides): > 16 µg/mL | MIC50 (Trichosporon domesticum): > 16 µg/mL | MIC90 (Trichosporon domesticum): > 16 µg/mL | MIC50 [2]: > 16 µg/mL | MIC90 [2]: > 16 µg/mL | MIC50 (Exophiala dermatitidis): 0.25 µg/mL (≈ 0.229 µM) | MIC90 (Exophiala dermatitidis): 1 µg/mL (≈ 0.915 µM) | MIC50 (Fusarium solani): > 16 µg/mL | MIC90 (Fusarium solani): > 16 µg/mL | MIC50 (Rhodotorula mucilaginosa): > 16 µg/mL | MIC90 (Rhodotorula mucilaginosa): > 16 µg/mL | MIC50 (Candida tropicalis): 0.12 µg/mL (≈ 0.11 µM) | MIC90 (Candida tropicalis): 0.25 µg/mL (≈ 0.229 µM) | MIC50 (Diutina rugosa): 0.06 µg/mL (≈ 0.0549 µM) | MIC90 (Diutina rugosa): 0.5 µg/mL (≈ 0.457 µM) | MIC50 ([Candida] intermedia): 0.06 µg/mL (≈ 0.0549 µM) | MIC90 ([Candida] intermedia): 0.5 µg/mL (≈ 0.457 µM) | MIC50 [3]: 0.5 µg/mL (≈ 0.457 µM) | MIC90 [3]: 1 µg/mL (≈ 0.915 µM) | MIC50 (Scytalidium hyalinum): 0.25 µg/mL (≈ 0.229 µM) | MIC90 (Scytalidium hyalinum): 1 µg/mL (≈ 0.915 µM) | MIC50 (Lewia infectoria): > 16 µg/mL | MIC90 (Lewia infectoria): > 16 µg/mL | MIC50 (Aspergillus ochraceus): 0.12 µg/mL (≈ 0.11 µM) | MIC90 (Aspergillus ochraceus): 0.5 µg/mL (≈ 0.457 µM) | MIC50 (Coprinellus domesticus): > 16 µg/mL | MIC90 (Coprinellus domesticus): > 16 µg/mL | MIC50 (Aspergillus ustus): 0.12 µg/mL (≈ 0.11 µM) | MIC90 (Aspergillus ustus): 0.5 µg/mL (≈ 0.457 µM) | MIC50 (Lecythophora hoffmannii): 0.25 µg/mL (≈ 0.229 µM) | MIC90 (Lecythophora hoffmannii): 1 µg/mL (≈ 0.915 µM) | MIC50 (Aspergillus glaucus): 0.12 µg/mL (≈ 0.11 µM) | MIC90 (Aspergillus glaucus): 0.5 µg/mL (≈ 0.457 µM) | MIC50 (Naganishia albida): > 16 µg/mL | MIC90 (Naganishia albida): > 16 µg/mL | MIC50 (Trichosporon inkin): > 16 µg/mL | MIC90 (Trichosporon inkin): > 16 µg/mL | MIC50 (Fennellia nivea): 0.12 µg/mL (≈ 0.11 µM) | MIC90 (Fennellia nivea): 0.5 µg/mL (≈ 0.457 µM) | MIC50 (Aureobasidium pullulans): 0.25 µg/mL (≈ 0.229 µM) | MIC90 (Aureobasidium pullulans): 1 µg/mL (≈ 0.915 µM) | MIC50 (Phialemonium curvatum): > 16 µg/mL | MIC90 (Phialemonium curvatum): > 16 µg/mL | MIC50 (Torulaspora delbrueckii): 0.06 µg/mL (≈ 0.0549 µM) | MIC90 (Torulaspora delbrueckii): 0.5 µg/mL (≈ 0.457 µM) | MIC50 (Ustilago): > 16 µg/mL | MIC90 (Ustilago): > 16 µg/mL | MIC50 [4]: > 16 µg/mL | MIC90 [4]: > 16 µg/mL | MIC50 (Acremonium sp.): 0.5 µg/mL (≈ 0.457 µM) | MIC90 (Acremonium sp.): 1 µg/mL (≈ 0.915 µM) | MIC50 (Penicillium): 0.25 µg/mL (≈ 0.229 µM) | MIC90 (Penicillium): 8 µg/mL (≈ 7.32 µM) | MIC50 (Candida orthopsilosis): 0.06 µg/mL (≈ 0.0549 µM) | MIC90 (Candida orthopsilosis): 0.5 µg/mL (≈ 0.457 µM) | MIC50 [5]: 0.06 µg/mL (≈ 0.0549 µM) | MIC90 [5]: 0.5 µg/mL (≈ 0.457 µM) | MIC50 (Fusarium proliferatum): > 16 µg/mL | MIC90 (Fusarium proliferatum): > 16 µg/mL | MIC50 (Aspergillus nidulans): 0.5 µg/mL (≈ 0.457 µM) | MIC90 (Aspergillus nidulans): > 16 µg/mL | MIC50 (Clavispora lusitaniae): 0.5 µg/mL (≈ 0.457 µM) | MIC90 (Clavispora lusitaniae): 1 µg/mL (≈ 0.915 µM) | MIC50 (Rhodotorula glutinis): > 16 µg/mL | MIC90 (Rhodotorula glutinis): > 16 µg/mL | MIC50 (Fusarium reticulatum): > 16 µg/mL | MIC90 (Fusarium reticulatum): > 16 µg/mL | MIC50 (Mucor): > 16 µg/mL | MIC90 (Mucor): > 16 µg/mL | MIC50 (Rhizopus arrhizus): > 16 µg/mL | MIC90 (Rhizopus arrhizus): > 16 µg/mL
